According to ChEMBL document CHEMBL2434834, “Synthesis of pyrido[2,1-a]isoquinolin-4-ones and oxazino[2,3-a]isoquinolin-4-ones: new inhibitors of mitochondrial respiratory chain” (Eur J Med Chem, 2013):

Columns and labels:
[1] = Inhibition of NADH oxidase in beef heart sub-mitochondrial particles after 5 mins; design: species or system Bos taurus
Outline: (§1)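 Inverted beef-heart submitochondrial particles were made by extensive sonication of frozen-thawed mitochondria and stored at -70 °C at 28 mg/mL protein (Bradford). After incubation with inhibitor, particles were diluted to […] in 50 mM potassium phosphate pH 7.4 with 1 mM EDTA, at 22 °C with NADH. Aerobic NADH oxidation was followed at 340 nm (ε 6.22 mM⁻¹ cm⁻¹), with rates taken from the linear decrease at increasing inhibitor concentrations.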

[2] = Inhibition of NADH oxidase in beef heart sub-mitochondrial particles by UV-spectrophotometric analysis; design: species or system Bos taurus; outline: as §1

Row | IC50 [1] [nM] | IC50 [2] [nM] | Structure (SMILES)
1 |  | 1530 | COc1cc2c(cc1OC)C1(Cc3ccccc3)OC(C)=CC(=O)N1CC2 (stereo not given)
2 |  | 1320 | COc1cc2c(cc1OC)C1(C)OC(c3ccccc3)=CC(=O)N1CC2 (stereo not given)
3 |  | 4240 | COc1cc2c(cc1OC)-c1c(-c3ccccc3Br)c(C)cc(=O)n1CC2
4 |  | 1390 | COc1cc2c(cc1OC)C1(Cc3ccccc3Br)OC(C)=CC(=O)N1CC2 (stereo not given)
5 |  | 4690 | COc1cc2c(cc1OC)-c1c(-c3ccccc3)c(C)cc(=O)n1CC2
6 | 2500 |  | COc1cc(O)c2nc3n(c(=O)c2c1)-c1ccccc1C(=O)N1CCC[C@@H]31
7 | 1500 |  | COc1ccc2nc3n(c(=O)c2c1)-c1ccccc1C(=O)N1CCC[C@@H]31
8 |  | > 30000 | COc1cc2c(cc1OC)-c1cc(-c3ccccc3)cc(=O)n1CC2

More lines, now with the values behind:

Row | Structure (SMILES) | IC50 [1] [nM] | IC50 [2] [nM]
9 | CC(C)Cc1cnc(CC(C)C)c(=O)[nH]1 | 13000 | 
10 | COc1cc2c(cc1OC)C1(C)OC(C)=CC(=O)N1CC2 (stereo not given) |  | 1360
11 | COc1cc2c(cc1OC)-c1cc(C)cc(=O)n1CC2 |  | 8230
12 | COc1cc2c(cc1OC)-c1cc(-c3ccco3)cc(=O)n1CC2 |  | 12500
13 | COc1cc2c(cc1OC)C1(C)OC(c3ccco3)=CC(=O)N1CC2 (stereo not given) |  | 900
14 | Cc1cc2n(c(=O)c1)CCc1cc(O)c(O)cc1-2 |  | 3440
15 | C=C(C)[C@H]1Cc2c(ccc3c2O[C@@H]2COc4cc(OC)c(OC)cc4[C@@H]2C3=O)O1 [ROTENONE] |  | 5.1
